# Bioassay records: PubChem, several laboratories
# Scp-1 inhibitor – Scp-1 (human) phosphatase inhibition. Recombinant Scp1, phosphopeptide, malachite green phosphate absorbance. inhibition, % at 20 µM. 340,000 tested, 0.88% active. AID 493091;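 active = inhibition above about 50% at 20 µM, limit read from the data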;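 note: plate controls were DMSO wells with enzyme for no effect and wells lacking enzyme for full effect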
# Target sequence (Q9GZU7 76-261 limits assumed): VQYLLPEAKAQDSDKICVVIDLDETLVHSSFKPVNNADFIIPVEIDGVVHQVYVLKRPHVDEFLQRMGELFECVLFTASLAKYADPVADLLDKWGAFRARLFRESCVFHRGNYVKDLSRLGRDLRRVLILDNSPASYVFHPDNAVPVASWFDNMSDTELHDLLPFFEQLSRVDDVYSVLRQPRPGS
#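 assay system = SCP-1 phosphatase catalytic domain, residues 76-261 | buffer or medium = 50 mM Tris acetate pH 5.5, 0.005% Tween-20, 10 mM MgCl2 | incubation = enzyme reaction 45 min at room temperature, colour 5 min, stabilisation 30 min | signal = Phosphate-binding colour reagent, absorbance read at 630 nm | measure = % inhibition at 20 µM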
# LMPTP block – blocks human LMPTP phosphatase. recombinant LMPTP-A, OMFP fluorogenic substrate, fluorescence intensity. 360,000 tested, 0.22% active. P24666. AID 651560. inhibition, % at 20 µM;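 active = compounds that cut the enzyme signal by at least half of the control window in the single-dose screen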;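 note: plate controls were DMSO wells with enzyme plus substrate for no effect and substrate without enzyme for full effect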
#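 Test system – LMPTP-A phosphatase enzyme · Quantity – 0.625 nM LMPTP-A final · Reagent – OMFP substrate, 400 µM final · Dosing – one test concentration per compound, 20 µM, with 3% DMSO overall · Timing – 50 min enzyme reaction at room temperature, protected from light · Detection – fluorescence intensity · Controls – substrate-only low control, DMSO enzyme-plus-substrate high control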
# STEP block – inhibitors of human striatal-enriched phosphatase STEP. P54829. recombinant STEP, OMFP fluorogenic substrate, fluorescence. inhibition, % at 20 µM. 360,000 tested, 0.25% active. AID 588621;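 active = inhibition at 20 µM, scaled per plate between control wells, above about 37%, limit read from the data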;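 note: 0% = DMSO with enzyme and substrate and 100% = substrate only without enzyme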
# Target sequence (P54829 whole entry, looked up): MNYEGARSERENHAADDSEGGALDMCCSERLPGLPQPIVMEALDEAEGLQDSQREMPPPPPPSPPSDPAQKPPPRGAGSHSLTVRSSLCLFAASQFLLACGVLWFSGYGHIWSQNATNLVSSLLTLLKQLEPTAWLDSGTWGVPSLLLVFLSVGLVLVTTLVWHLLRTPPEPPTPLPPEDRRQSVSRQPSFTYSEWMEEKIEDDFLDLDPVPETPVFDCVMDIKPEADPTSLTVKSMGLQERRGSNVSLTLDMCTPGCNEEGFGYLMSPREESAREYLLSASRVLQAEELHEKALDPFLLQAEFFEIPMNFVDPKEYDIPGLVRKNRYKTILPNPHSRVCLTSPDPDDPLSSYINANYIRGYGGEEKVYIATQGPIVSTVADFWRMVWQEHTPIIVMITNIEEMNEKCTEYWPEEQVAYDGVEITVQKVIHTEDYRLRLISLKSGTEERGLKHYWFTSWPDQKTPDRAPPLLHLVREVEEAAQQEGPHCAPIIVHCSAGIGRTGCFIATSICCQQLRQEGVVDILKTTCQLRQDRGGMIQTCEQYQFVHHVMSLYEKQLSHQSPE
#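 Material: STEP (striatal-enriched tyrosine phosphatase) enzyme, cell-free; Compound dosing: 20 µM single dose in 1% DMSO; Technique: fluorescence read at 480 nm ex / 540 nm em; Times: reaction 20 min, ambient temperature; Medium: 50 mM Bis-Tris pH 6.0 with 2.5 mM DTT and 0.005% Tween 20; Also added: OMFP at 25 µM.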
# DNMT1 block – inhibitors of human DNMT1; P26358; DNMT1 molecular beacon, Hinp1I cleavage, fluorescence; inhibition (reported as % activation of signal), % at 10 µM; 360,000 tested, 0.83% active; in the data active = inhibition above about 50%
# SUMO1-SIM PPI – SUMO1-SIM interaction modulation. P63165. SUMO1 binding to a labelled peptide, TR-FRET, 1 h. inhibition, % at 20 µM. 360,000 tested, 0.33% active. AID 602429; in the data active = inhibition above about 37%
# Target sequence (P63165 whole entry, looked up): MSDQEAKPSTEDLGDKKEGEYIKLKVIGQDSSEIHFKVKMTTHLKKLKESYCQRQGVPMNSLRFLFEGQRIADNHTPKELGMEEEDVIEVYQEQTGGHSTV
# GRK2 inh – inhibitors of human GRK2 displacing RNA aptamer | bead flow cytometry, FAM-aptamer displacement from GRK2 | inhibition of aptamer binding, % at 10 µM | 330,000 tested, 0.59% active;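 active = inhibition of aptamer binding above 40%, roughly 3 SD of noise, on plates passing a quality check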;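 note: median bead fluorescence of bound FAM aptamer so fluorescent compounds give negative values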
# GRK2 inh confirm – human GRK2 inhibition confirmation, cherry pick 1; shares compounds with GRK2 inh; bead-bound GRK2, FAM-aptamer displacement, flow cytometry; aptamer displacement, % at 10 µM; 2,000 tested, 4% active; AID 504451;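 active = aptamer displacement above 40%, near three times the noise of non-fluorescent compounds, on plates passing quality checks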;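 note: negative values mostly reflect intrinsic compound fluorescence rather than true enhancement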
# Aptamer quench 1 – fluorescent aptamer quenching in GRK2 counter-screen dose response; fluorescence change (kMESF span), kMESF (concentration not given with the values); 110 tested, under 10 active; Fluorescent RNA aptamer beads, flow cytometry; hits give high values; shares compounds with GRK2 inh;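 active = compounds whose bead fluorescence drops by more than 37 kMESF across the dose range, marking them as dye quenchers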
# Aptamer quench SP – aptamer fluorescence quenching in GRK2 counter-screen | fluorescence response (% of DMSO), % at 10 µM | shares compounds with GRK2 inh | AID 504580 | 2,000 tested, under 10 active | Carboxyfluorescein RNA aptamer on beads, flow cytometry quenching; hits give low values;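 active = compounds that quench the bead-bound fluorescent RNA probe, cutting fluorescence to under half of the solvent control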;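 note: counterscreen run without GRK2 so only probe quenching by compound is measured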
# GRK2 confirm 2 – human GRK2 inhibition confirmation, cherry pick 2. inhibition of aptamer binding, % at 10 µM. bead-bound GRK2, FAM-aptamer displacement, flow cytometry. AID 504782. shares compounds with GRK2 inh. 360 tested, under 10 active;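 active = inhibition of aptamer binding above 40%, about triple the noise seen with nonglowing compounds, on plates passing quality control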;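 note: negative values mostly come from compounds that fluoresce themselves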
# Aptamer quench 2 – counter-screen for GRK2 aptamer inhibitors: fluorescent aptamer quenchers | shares compounds with GRK2 inh | Streptavidin beads, FAM-RNA aptamer fluorescence quenching, flow cytometry | change in fluorescence (kMESF span), kMESF (no concentration beside the values) | 25 tested, under 10 active;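 active = compounds quenching the bead-bound labeled aptamer, with fluorescence dropping by more than 37 kMESF over the dose range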
# FAM quench SP – counter-screen for GRK2 binding hits: quenchers of fluorescent RNA aptamer. shares compounds with GRK2 inh. carboxyfluorescein RNA aptamer beads, flow cytometry quenching; hits give low values. fluorescence response vs DMSO, % at 10 µM. 360 tested, under 10 active;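 active = response vs DMSO under 50%, meaning signal dropped by over half, treated as fluorescence quencher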;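 note: labelled aptamer on streptavidin beads without GRK2 as a quench counter-screen; 100% = bead fluorescence of DMSO wells and lower means quenching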
# FAM quench DR – aptamer fluorescence quenching in GRK2 powder counter-screen. fluorescence ratio to DMSO, % at 11.1 µM. 35 tested, under 10 active. AID 588496. Bead-bound FAM RNA aptamer fluorescence quenching, flow cytometry; hits give low values. shares compounds with GRK2 inh;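 active = compounds that dim the fluorescent label, raw bead signal shifting by over 33 units between lowest and highest dose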
# Scp-1 conf – Scp-1 (human) inhibition, single-dose confirmed; AID 540281; recombinant SCP-1 catalytic domain, phosphate release, malachite green absorbance; shares compounds with Scp-1 inhibitor; 2,500 tested, 61% active; inhibition, % at 20 µM;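 active = inhibition of at least 30% at 20 µM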;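 note: plate controls were DMSO with enzyme for no effect and buffer wells lacking enzyme for full effect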
# Scp-1 MG ctr – interferes with malachite green readout, flagging false Scp-1 hits | shares compounds with Scp-1 inhibitor | Colorimetric interference counterscreen, malachite green absorbance 630 nm | apparent inhibition (interference), % at 20 µM | 2,500 tested, under 10 active | AID 540313;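 active = inhibition of at least 30% at 20 µM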;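 note: compounds added after enzyme reaction finished so only phosphate colour detection is probed; plate controls were DMSO wells with completed Scp-1 reaction for no effect and substrate wells lacking enzyme for full effect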
# Scp1 DSF – Scp-1 (human) binding by thermal shift. shares compounds with Scp-1 inhibitor. Recombinant SCP1, Sypro Orange thermal shift Tm. thermal shift relative to vanadate control, % at 40 µM. 1,500 tested, 25% active. AID 540329;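 active = substances whose mean melting-temperature shift, as a percentage of the reference inhibitor's shift, reaches about 5.3%, limit read from the data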;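 note: 0% = Tm of DMSO wells and 100% = Tm with sodium orthovanadate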
# Beacon interf DR – beacon fluorescence artifact, dose response counter-screen | 200 tested, under 10 active | IC50, µM | shares compounds with DNMT1 block | molecular beacon fluorescence, spectral interference counter-screen
# DNMT1 confirm – confirmation of human DNMT1 inhibitors | shares compounds with DNMT1 block | DNMT1 molecular beacon HinP1I cleavage, fluorescence | inhibition, % at 10 µM | 2,300 tested, 8% active | AID 602385;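 active = average inhibition of at least 30% in the single-concentration confirmation test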
# DNMT1 interf – counter-screen for DNMT1 inhibitors: spectral interference; DNMT1 molecular beacon spectral interference counterscreen, fluorescence 485/520; AID 602387; shares compounds with DNMT1 block; 2,300 tested, 1% active; activation (fluorescence interference), % at 10 µM;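 active = activation of at least 30% at 10 µM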;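 note: DNMT1 catalytic domain with a HinP1I cleavage step and a FAM/dabcyl DNA beacon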
# STEP inh conf – STEP (human) phosphatase inhibition, single concentration confirmation; AID 623866; recombinant STEP, OMFP fluorogenic substrate, fluorescence; inhibition, % at 20 µM; 520 tested, 32% active; shares compounds with STEP block;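 note: 0% = enzyme with substrate plus DMSO and 100% = substrate without enzyme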
# * hit, by the source's call; / = no result given. Rows were chosen to be rich in hits. Some 2.1% of all compounds tested hit in one or more screens of this group. Unless noted, the rule behind the calls is not given here.
SMILES,Scp-1 inhibitor,LMPTP block,STEP block,DNMT1 block,SUMO1-SIM PPI,GRK2 inh,GRK2 inh confirm,Aptamer quench SP,DNMT1 confirm,DNMT1 interf,others
O=C(CCS(=O)(=O)c1ccc(Br)cc1)NCc1ccc(F)cc1,81*,2,40*,51*,33,87*,/,/,0,3,GRK2 confirm 2=54*;Aptamer quench 2=0.5;FAM quench SP=102;Scp-1 conf=41*;Scp-1 MG ctr=-11;Scp1 DSF=-13;STEP inh conf=25
O=C(N/N=C/c1ccco1)c1cc2ccccc2o1,-5,-1,0,1,-25,4,/,/,/,/,
Cc1ccc(S(=O)(=O)Cc2ccc(C(=O)O)o2)cc1,86*,8,55*,89*,10,67*,64*,95,11,1,Aptamer quench 1=2.1;Scp-1 conf=50*;Scp-1 MG ctr=-21;Scp1 DSF=7.9*;STEP inh conf=50*
COC(=O)c1ccccc1NC(=O)CCS(=O)(=O)c1ccc(Br)s1,8,-1,2,1,2,3,0,103,/,/,Aptamer quench 1=1.2;FAM quench DR=99
CC(=O)c1sc(NC(=O)C2CC(=O)N(Cc3ccccc3)C2)nc1-c1ccccc1 (stereo not given),-6,1,1,-2,-10,0,/,/,/,/,Scp-1 conf=-24;Scp-1 MG ctr=-22
COc1ccc(OC)c(N2C(=O)[C@@H]3C(c4ccccc4Cl)=NO[C@@H]3C2=O)c1,48,27,55*,114*,13,70*,98*,96,60*,2,Aptamer quench 1=2.4;Beacon interf DR=>99;STEP inh conf=80*
O=C(Nc1ccc(Cl)cc1)N1CCN(c2ncccn2)CC1,-12,-1,-2,-5,-5,0,/,/,/,/,
CCN(c1ccccc1)S(=O)(=O)c1cc(C(=O)OCC(=O)c2c(N)n(C)c(=O)n(C)c2=O)ccc1C,62*,26,46*,93*,19,/,/,/,3,1,Scp-1 conf=63*;Scp-1 MG ctr=-19;Scp1 DSF=-4;STEP inh conf=70*
O=C(COC(=O)Cc1ccsc1)Nc1ccc(Cl)c(S(=O)(=O)N2CCOCC2)c1,-5,0,-2,77*,-2,0,/,/,1,3,
O=C(N/N=C/c1cc2c(cc1Br)OCO2)c1ccccn1,-5,-1,1,3,-27,0,/,/,/,/,
Cc1ccc(N2CC(C(=O)OCC(=O)Nc3c(C)cccc3C)CC2=O)cc1 (stereo not given),/,-1,10,0,3,/,/,/,/,/,
O=C(N/N=C/c1ccc(F)cc1)c1cc(-c2ccc3c(c2)OCO3)n[nH]1,56*,27,42*,14,21,0,/,/,/,/,Scp-1 conf=35*;Scp-1 MG ctr=-21;Scp1 DSF=-22;STEP inh conf=36*
O=C1C=C(O)CC(c2ccco2)C1 (stereo not given),44,-1,1,80*,18,91*,6,102,4,3,
Cc1ccc(C(=O)Nc2cccc(C(F)(F)F)c2)cc1NC(=O)c1c[nH]c2cc(C(F)(F)F)ccc2c1=O,-5,1,4,20,5,0,-14,97,/,/,
C#CCSc1nc2sc3c(c2c(=O)n1C)CCC3,75*,14,93*,61*,13,55*,53*,164,0,-4,Aptamer quench 1=4;GRK2 confirm 2=67*;Aptamer quench 2=-2.9;FAM quench SP=102;FAM quench DR=99;Scp-1 conf=48*;Scp-1 MG ctr=-18;Scp1 DSF=-26
Cc1nc(-c2cc(C#N)c(=O)[nH]c2C)cs1,-10,-2,0,-3,0,2,/,/,/,/,
CCN1N=C(C)C=C(c2ccccc2)n2c1nc1ccccc12,-7,2,1,0,4,0,/,/,/,/,
O=C1CCC(=O)c2ccc3c4c(ccc1c24)CC3,-1,7,3,25,-36,/,/,/,/,/,
Cc1ccc(C(=O)NCC(=O)Nc2ccc3c(c2)CCC3)cc1C,-3,-1,-4,9,1,/,/,/,/,/,
N#Cc1ccc(OCC(=O)NCC2COc3ccccc3O2)cc1 (stereo not given),-6,0,-1,-4,3,0,/,/,/,/,
Cc1cccc(N2CCN(C(=O)CCS(=O)(=O)c3ccc(Br)cc3)CC2C)c1 (stereo not given),84*,0,3,70*,0,78*,57*,102,1,-1,Aptamer quench 1=10;FAM quench DR=100;Scp-1 conf=74*;Scp-1 MG ctr=-6;Scp1 DSF=-1
CCCn1c(/C=C/c2ccccc2)nc2ccccc21,-6,15,-2,1,-12,0,/,/,/,/,
O=C(Cc1cccs1)Nc1nnc(Cc2ccccc2)s1,82*,42,12,99*,5,12,/,/,8,2,Scp-1 conf=76*;Scp-1 MG ctr=-8;Scp1 DSF=4
